Assay results published in BindingDB's records for doi:10.1016/j.bmcl.2019.08.010 (Stanford University, 2019).

Target: T1, Uridine-cytidine kinase 2 (Homo sapiens, UniProt Q9BZX2)
T1 sequence (Q9BZX2 whole entry): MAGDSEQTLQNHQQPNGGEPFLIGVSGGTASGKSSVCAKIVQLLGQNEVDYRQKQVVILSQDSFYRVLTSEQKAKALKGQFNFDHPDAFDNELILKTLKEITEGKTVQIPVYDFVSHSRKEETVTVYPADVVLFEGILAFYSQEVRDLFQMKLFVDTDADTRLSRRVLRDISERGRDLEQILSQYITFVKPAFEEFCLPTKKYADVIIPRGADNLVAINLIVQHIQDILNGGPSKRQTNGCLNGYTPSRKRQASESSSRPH
Assay: Inhibition of C-terminally His6-tagged human UCK2 expressed in Escherichia coli BL21(DE3) cells incubated for 15 mins before ATP addition and measured after 60 mins by ADP-Glo kinase assay
Procedure, shortened: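 His6-tagged UCK2 (C-terminal tag), purified by Ni-NTA then ion exchange; UCK2 phosphorylates uridine with ATP and ADP-Glo measures the ADP formed, after depleting leftover ATP, as luciferase luminescence. Run in 1536-well format with 0.5 mg/mL BSA, DMSO up to 3%. Primary screen at 33 μM with hit cut-off of 3 SD of the negative control. Confirmation used 8 half-log concentrations, 0.05–167 µM.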

IC50: 137 µM
SMILES: Cc1ccccc1NC(=O)CSCn1[nH]nc2c(=O)nc(Cc3ccc(F)cc3)nc1-2
